# Measurements taken from ChEMBL document CHEMBL3797026, “Caatinga plants: Natural and semi-synthetic compounds potentially active against Trichomonas vaginalis” (Bioorg Med Chem Lett, 2016).
# Calls of active or inactive are those of the source. No cut-off for these calls is given here.
# Experiments:
# Trichomonas vaginalis [1] = assay: Antitrichomonal activity against metronidazole-sensitive Trichomonas vaginalis ATCC 30236 clinical isolate trophozoites assessed as parasite viability at 100 uM after 24 hrs by trypan blue dye based hemocytometry; assay type: functional
# In short: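 Single-concentration screen at 100 µM with trophozoites at 1.0 × 10^5/mL. Incubation was 24 h at 37 °C in 5.0% CO2, with a 0.62% DMSO vehicle control and 100 µM metronidazole as positive control. Viable parasites were counted by hemocytometer using motility, normal morphology and 0.2% trypan blue exclusion, and reported as % of untreated. Three experiments were run in triplicate.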
# Trichomonas vaginalis [2] = assay: Antitrichomonal activity against metronidazole-resistant Trichomonas vaginalis TV-LACM2R clinical isolate trophozoites; assay type: functional
# Trichomonas vaginalis [3] = assay: Antitrichomonal activity against metronidazole-resistant Trichomonas vaginalis TV-LACM2R clinical isolate trophozoites assessed as reduction in parasite viability at 15 uM after 24 hrs by trypan blue dye based hemocytometry; assay type: functional
# In short: (§1)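 Trophozoites at 1.0 × 10^5/mL were incubated 24 h at 37 °C in 5.0% CO2. Viable parasites were counted by hemocytometer, judged by motility, normal morphology and exclusion of 0.2% trypan blue. Viability is expressed as a percentage of untreated parasites. Three independent parasite suspensions were each run in triplicate, reported as mean ± SD.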
# [4] = Selectivity index, ratio of CC50 for HMVII cells to IC50 for metronidazole-sensitive Trichomonas vaginalis ATCC 30236 clinical isolate trophozoites after 24 hrs; assay type: functional
# In short: (§2)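 Selectivity index calculated as CC50 in the mammalian line (MTT, 24 or 48 h exposure) divided by the anti-T. vaginalis IC50.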
# Trichomonas vaginalis [5] = assay: Antitrichomonal activity against metronidazole-sensitive Trichomonas vaginalis ATCC 30236 clinical isolate trophozoites assessed as appearance of flagella at 50 uM after 2 hrs by scanning electron microscopic analysis; assay type: functional, organism-based
# In short: (§3)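 Scanning EM: trophozoites (1.0 × 10^5/mL) were treated or not with 50 µM. They were fixed in 2.5% glutaraldehyde in 0.1 M sodium cacodylate pH 7.2, post-fixed in 1.0% OsO4 in the same buffer, and dehydrated in acetone. Untreated trophozoites served as control.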
# [6] = Cytotoxicity against african green monkey Vero cells assessed as reduction in cell viability after 24 hrs by MTT assay; assay type: cell-based; conditions: chlorocebus sabaeus
# Trichomonas vaginalis [7] = assay: Antitrichomonal activity against metronidazole-sensitive Trichomonas vaginalis ATCC 30236 clinical isolate trophozoites assessed as membrane projections and holes at 50 uM after 2 hrs by scanning microscopic analysis; assay type: functional, organism-based; in short: as §3
# Trichomonas vaginalis [8] = assay: Antitrichomonal activity against metronidazole-sensitive Trichomonas vaginalis ATCC 30236 clinical isolate trophozoites assessed as parasite viability after 2 to 12 hrs by FDA/PI dye staining based flow cytometry; assay type: functional, organism-based
# In short: (§4)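 Flow cytometry: parasites were exposed or not to 50 µM for 0, 2, 4, 6 and 12 h, then co-stained with FDA and PI (10 µg/mL each) for 20 min. FDA-retaining cells with intact membranes were scored viable and PI-positive cells nonviable. Three parasite suspensions were tested in triplicate.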
# [9] = Cytotoxicity against HMVII cells assessed as reduction in cell viability at 50 uM after 48 hrs by MTT assay; assay type: cell-based; conditions: human, hmv-2, 48 h
# In short: (§5)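 MTT assay: cells were grown in DMEM with 10% FBS at 37 °C in 5% CO2 and seeded at 3.0 × 10^4 or 1.0 × 10^4 cells/well overnight. Medium was replaced with fresh medium with or without 50 µM, with 0.2% Triton X-100 as positive control, for 24 or 48 h. MTT (0.5 mg/mL) was added for 1 h, formazan was dissolved in DMSO and read at 570 nm. Triplicates.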
# [10] = Cytotoxicity against HMVII cells assessed as reduction in cell viability at 50 uM after 24 hrs by MTT assay; assay type: cell-based; conditions: human, hmv-2, 24 h; in short: as §5
# Trichomonas vaginalis [11] = assay: Antitrichomonal activity against metronidazole-sensitive Trichomonas vaginalis ATCC 30236 clinical isolate trophozoites assessed as undulating membrane at 50 uM after 2 hrs by scanning electron microscopic analysis; assay type: functional, organism-based; in short: as §3
# [12] = Cytotoxicity against HMVII cells assessed as reduction in cell viability after 24 hrs by MTT assay; assay type: cell-based, HMV-2; conditions: human
# Trichomonas vaginalis [13] = assay: Antitrichomonal activity against metronidazole-sensitive Trichomonas vaginalis ATCC 30236 clinical isolate trophozoites assessed as parasite viability after 24 hrs by trypan blue dye based hemocytometry; assay type: functional, organism-based; conditions: ATCC 30236, 24 h
# In short: (§6)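 Trophozoites (1.0 × 10^5/mL) were cultured in TYM and exposed to a dilution series from 100 to 0.78 µM for 24 h. Viable counts were taken by hemocytometer with 0.2% trypan blue exclusion and compared with untreated parasites. To confirm the MIC, parasites were transferred to fresh TYM medium. Triplicates were run with three independent cultures.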
# [14] = Selectivity index, ratio of CC50 for african green monkey Vero cells to IC50 for metronidazole-sensitive Trichomonas vaginalis ATCC 30236 clinical isolate trophozoites after 48 hrs; assay type: functional; in short: as §2
# Trichomonas vaginalis [15] = assay: Antitrichomonal activity against metronidazole-resistant Trichomonas vaginalis TV-LACM2R clinical isolate trophozoites assessed as reduction in parasite viability at 12.5 uM after 24 hrs by trypan blue dye based hemocytometry; assay type: functional, organism-based; in short: as §1
# HeLa [16] = assay: Cytotoxicity against human HeLa cells assessed as reduction in cell viability at 50 uM after 24 hrs by MTT assay; assay type: cell-based; in short: as §5
# Trichomonas vaginalis [17] = assay: Antitrichomonal activity against metronidazole-sensitive Trichomonas vaginalis ATCC 30236 clinical isolate trophozoites assessed as rounded parasite at 50 uM after 2 hrs by scanning electron microscopic analysis; assay type: functional, organism-based; in short: as §3
# HeLa [18] = assay: Cytotoxicity against human HeLa cells assessed as reduction in cell viability at 50 uM after 48 hrs by MTT assay; assay type: cell-based; in short: as §5
# Trichomonas vaginalis [19] = assay: Antitrichomonal activity against metronidazole-sensitive Trichomonas vaginalis ATCC 30236 clinical isolate trophozoites assessed as decrease in parasite viability at 50 to 100 uM after 24 hrs by trypan blue dye based hemocytometry; assay type: functional, organism-based; in short: as §6
# [20] = Cytotoxicity against african green monkey Vero cells assessed as reduction in cell viability after 48 hrs by MTT assay; assay type: cell-based; conditions: chlorocebus sabaeus
# [21] = Cytotoxicity against HMVII cells assessed as reduction in cell viability after 48 hrs by MTT assay; assay type: cell-based, HMV-2; conditions: human
# Trichomonas vaginalis [22] = assay: Antitrichomonal activity against metronidazole-resistant Trichomonas vaginalis TV-LACM2R clinical isolate trophozoites assessed as reduction in parasite viability at 12.5 uM after 24 hrs by trypan blue dye based hemocytometry in presence of metronidazole; assay type: functional, organism-based; in short: as §1
# Trichomonas vaginalis [23] = assay: Antitrichomonal activity against metronidazole-sensitive Trichomonas vaginalis ATCC 30236 clinical isolate trophozoites assessed as inhibition of parasite growth at 50 uM after 12 to 24 hrs by hemocytometry; assay type: functional, organism-based
# In short: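 Kinetic growth curve: trophozoites (1.0 × 10^5/mL) were incubated with or without 50 µM for 2, 4, 6, 12, 24, 48, 72 and 96 h. Parasites were counted by hemocytometer and expressed as trophozoites/mL relative to untreated controls.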
# Vero = assay: Cytotoxicity against african green monkey Vero cells assessed as reduction in cell viability at 50 uM after 24 to 48 hrs by MTT assay; assay type: cell-based; conditions: chlorocebus sabaeus; in short: as §5
# [24] = Selectivity index, ratio of CC50 for african green monkey Vero cells to IC50 for metronidazole-sensitive Trichomonas vaginalis ATCC 30236 clinical isolate trophozoites after 24 hrs; assay type: functional; in short: as §2
# Trichomonas vaginalis [25] = assay: Antitrichomonal activity against metronidazole-sensitive Trichomonas vaginalis ATCC 30236 clinical isolate trophozoites assessed as reduction of parasite viability after 2 hrs by FDA/PI dye staining based flow cytometry relative to control; assay type: functional; in short: as §4
# Trichomonas vaginalis [26] = assay: Antitrichomonal activity against metronidazole-sensitive Trichomonas vaginalis ATCC 30236 clinical isolate trophozoites assessed as parasite shape disruption at 50 uM after 2 hrs by scanning electron microscopy; assay type: functional, organism-based; in short: as §3
# [27] = Selectivity index, ratio of CC50 for HMVII cells to IC50 for metronidazole-sensitive Trichomonas vaginalis ATCC 30236 clinical isolate trophozoites after 48 hrs; assay type: functional; in short: as §2
compound,measurement,setting,value
CCCCCC(=O)O[C@H]1CC[C@]2(C)[C@H]3CC=C4[C@@H]5CC(C)(C)CC[C@]5(C)CC[C@@]4(C)[C@]3(C)CC[C@H]2C1(C)C,Activity,Trichomonas vaginalis [1],62.8%
C=C(C)[C@@H]1CC[C@]2(C)CC[C@]3(C)[C@H](CC[C@@H]4[C@@]5(C)CC[C@H](OC(=O)CCCCC)C(C)(C)[C@@H]5CC[C@]43C)[C@@H]12,Activity,Trichomonas vaginalis [1],71.4%
CCCCCC(=O)O[C@H]1CC[C@]2(C)[C@H]3CC=C4[C@@H]5[C@@H](C)[C@H](C)CC[C@]5(C)CC[C@@]4(C)[C@]3(C)CC[C@H]2C1(C)C,Activity,Trichomonas vaginalis [1],56.2%
C[C@H]1[C@H](C)CC[C@]2(C)CC[C@]3(C)C(=CC[C@@H]4[C@@]5(C)CC[C@H](O)C(C)(C)[C@@H]5CC[C@]43C)[C@H]12,Activity,Trichomonas vaginalis [1],76.1%
CC(=O)O[C@H]1CC[C@]2(C)[C@H]3CC=C4[C@@H]5[C@@H](C)[C@H](C)CC[C@]5(C)CC[C@@]4(C)[C@]3(C)CC[C@H]2C1(C)C,Activity,Trichomonas vaginalis [1],56.4%
C=C(C)[C@@H]1CC[C@]2(C)CC[C@]3(C)[C@H](CC[C@@H]4[C@@]5(C)CC[C@H](OC(C)=O)C(C)(C)[C@@H]5CC[C@]43C)[C@@H]12 [LUPENYL ACETATE],Activity,Trichomonas vaginalis [1],59.8%
C=C(C)[C@@H]1CC[C@]2(C)CC[C@]3(C)[C@H](CC[C@@H]4[C@@]5(C)CC[C@H](O)C(C)(C)[C@@H]5CC[C@]43C)[C@@H]12 [LUPEOL],Activity,Trichomonas vaginalis [1],117.8%
Cc1ncc([N+](=O)[O-])n1CCO [METRONIDAZOLE],MIC,Trichomonas vaginalis [2],73 µM
same,Activity,Trichomonas vaginalis [3],80%
same,Activity,Trichomonas vaginalis [1],0%
CC1(C)CC[C@]2(C(=O)O)CC[C@]3(C)C(=CC[C@@H]4[C@@]5(C)CC[C@H](O)C(C)(C)[C@@H]5CC[C@]43C)[C@@H]2C1 [OLEANOLIC_ACID],Activity,Trichomonas vaginalis [1],78.3%
C[C@H]1[C@H](C)CC[C@]2(C(=O)O)CC[C@]3(C)C(=CC[C@@H]4[C@@]5(C)CC[C@H](O)C(C)(C)[C@@H]5CC[C@]43C)[C@H]12 [URSOLIC ACID],Ratio CC50/IC50,[4],4.13
same,Activity,Trichomonas vaginalis [5],Active
same,CC50 at 24 h,[6],31.9 µM
same,Activity,Trichomonas vaginalis [7],Active
same,Activity,Trichomonas vaginalis [8],Active
same,Activity,[9],90%
same,Activity,[10],60%
same,Activity,Trichomonas vaginalis [11],Active
same,CC50 at 24 h,[12],146 µM
same,IC50,Trichomonas vaginalis [13],35.3 µM
same,MIC,Trichomonas vaginalis [13],50 µM
same,Ratio CC50/IC50,[14],1.02
same,Activity,Trichomonas vaginalis [15],Active
same,Activity,HeLa [16],50%
same,Activity,Trichomonas vaginalis [17],Active
same,Activity,HeLa [18],90%
same,Activity,Trichomonas vaginalis [19],Active
same,CC50 at 48 h,[20],35.9 µM
same,CC50 at 48 h,[21],69.5 µM
same,Activity,Trichomonas vaginalis [22],Active
same,Activity,Trichomonas vaginalis [1],0%
same,growth inhibition (GI),Trichomonas vaginalis [23],Active
same,Activity,Vero,30%
same,Ratio CC50/IC50,[24],0.9
same,Activity,Trichomonas vaginalis [25],98%
same,Activity,Trichomonas vaginalis [26],Active
same,Ratio CC50/IC50,[27],1.97
CC(=O)O[C@H]1CC[C@]2(C)[C@H]3CC=C4[C@@H]5CC(C)(C)CC[C@]5(C)CC[C@@]4(C)[C@]3(C)CC[C@H]2C1(C)C [beta-AMYRIN ACETATE],Activity,Trichomonas vaginalis [1],54.5%
CC1(C)CC[C@]2(C)CC[C@]3(C)C(=CC[C@@H]4[C@@]5(C)CC[C@H](O)C(C)(C)[C@@H]5CC[C@]43C)[C@@H]2C1 [beta-AMYRIN],Activity,Trichomonas vaginalis [1],84.3%
